High-throughput results as filed in PubChem.
A selection: hits, their analogues and other compounds. The true share with any hit is near 1.9%.
TLR4 MyD88 comp – TLR4-MyD88 interaction inhibition in cells | O00206+Q99836 | HeLa CL3-4 TLR4/MyD88 BLA complementation, FRET ratio | inhibition, % at 8.4 µM | 200,000 compounds, 0.18% hits | AID 861; in the data active means inhibition above about 25%;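 further: 0% = vehicle and 100% = reference inhibitor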
TLR9-MyD88 inh – inhibitors of human TLR9-MyD88 binding. AID 504734. CHO BLA complementation TLR9-MyD88, CCF4 FRET ratio. 340,000 compounds, 0.21% hits. inhibition, % at 4.98 µM;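 active means inhibition above the mean over all tested compounds plus 3 SD, cut at about 21% in these data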;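 further: 0% = DMSO only wells and 100% = clavulanate BLA inhibitor control wells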
Target sequence (Q99836 whole entry, looked up): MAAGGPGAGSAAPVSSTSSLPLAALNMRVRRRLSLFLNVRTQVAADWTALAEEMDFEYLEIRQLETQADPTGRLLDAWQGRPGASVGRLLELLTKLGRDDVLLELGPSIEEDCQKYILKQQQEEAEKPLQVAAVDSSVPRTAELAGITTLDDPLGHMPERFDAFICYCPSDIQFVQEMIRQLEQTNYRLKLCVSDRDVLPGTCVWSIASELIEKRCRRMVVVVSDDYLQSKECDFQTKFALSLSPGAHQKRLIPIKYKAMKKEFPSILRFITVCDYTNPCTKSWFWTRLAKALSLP
Target sequence (Q9NR96 whole entry, looked up): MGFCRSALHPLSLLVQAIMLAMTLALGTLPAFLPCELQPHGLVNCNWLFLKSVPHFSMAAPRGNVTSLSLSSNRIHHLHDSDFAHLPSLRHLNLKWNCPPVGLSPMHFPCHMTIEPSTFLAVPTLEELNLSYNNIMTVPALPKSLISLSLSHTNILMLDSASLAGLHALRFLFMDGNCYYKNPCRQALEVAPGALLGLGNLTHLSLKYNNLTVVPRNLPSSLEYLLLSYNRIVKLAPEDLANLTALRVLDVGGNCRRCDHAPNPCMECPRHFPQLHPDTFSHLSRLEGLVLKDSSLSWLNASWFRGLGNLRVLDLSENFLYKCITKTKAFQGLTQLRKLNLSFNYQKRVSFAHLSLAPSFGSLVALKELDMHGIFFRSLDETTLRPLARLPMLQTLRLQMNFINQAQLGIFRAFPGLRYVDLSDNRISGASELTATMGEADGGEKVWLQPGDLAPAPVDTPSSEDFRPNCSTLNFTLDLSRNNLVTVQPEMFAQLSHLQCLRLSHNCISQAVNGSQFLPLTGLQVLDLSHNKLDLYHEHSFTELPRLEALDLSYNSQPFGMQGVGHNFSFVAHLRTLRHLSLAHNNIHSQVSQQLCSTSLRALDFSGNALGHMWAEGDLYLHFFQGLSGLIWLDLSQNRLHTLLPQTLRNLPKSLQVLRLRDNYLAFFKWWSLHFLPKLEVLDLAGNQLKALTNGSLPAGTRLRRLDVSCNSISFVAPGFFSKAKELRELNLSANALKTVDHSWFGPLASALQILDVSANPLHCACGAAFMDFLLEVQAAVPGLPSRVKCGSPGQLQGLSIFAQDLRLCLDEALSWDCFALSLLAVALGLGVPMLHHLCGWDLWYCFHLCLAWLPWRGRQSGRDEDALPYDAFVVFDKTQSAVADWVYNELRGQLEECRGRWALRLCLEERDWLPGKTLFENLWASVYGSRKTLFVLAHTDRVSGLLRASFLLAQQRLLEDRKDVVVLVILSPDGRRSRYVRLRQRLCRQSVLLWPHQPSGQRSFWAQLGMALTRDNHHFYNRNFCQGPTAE
NOD2 RIPK2 PPI – NOD2-RIPK2 protein interaction inhibition. CHO BLA complementation NOD2-RIPK2, CCF4 ratio. inhibition, % at 4.98 µM. 360,000 compounds, 0.38% hits; in the data active means inhibition above about 21%;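 further: 0% = vehicle only and 100% = reference blocker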
MC4R antag cAMP – antagonists of human melanocortin 4 receptor (MC4R); P32245; MC4R-expressing cells, MTII-stimulated cAMP, LANCE TR-FRET; inhibition, % at 6.5 µM; 360,000 compounds, 0.48% hits; AID 540295;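 active means inhibition above its plate's cutoff, the mean of tested wells on that plate plus 3 SD, cut at about 29% in these data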;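 further: 0% = Melanotan II alone and 100% = Melanotan II plus saturating MCL0020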
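Material: U2OS-MC4R stable cell line | Reagent: Melanotan II challenge after compound preincubation | Doses: One concentration, 6.5 µM nominal | Incubation: 30-min compound preincubation, 1-h Melanotan II challenge, 1-h detection, room temperature | Signal: TR-FRET cAMP assay | Replicates: One well per compound, no replicates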
NTR1 agonist – NTR1 (human) agonism | P30989 | 330,000 compounds, 0.17% hits | activation, % at 20 µM | NTR1-U2OS beta-arrestin-GFP spot imaging, agonist mode;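 active means activation at or above 40% of the spot to cytoplasm intensity ratio, with at least 20 cells analyzed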;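 further: 0% = DMSO without peptide and 100% = 100 nM NTR1 peptide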
MC4R ag barr – agonists of human melanocortin 4 receptor (MC4R) beta-arrestin; P32245; 360,000 compounds, 0.98% hits; activation, % at 8.9 µM; U2OS MC4R beta-arrestin complementation, luminescence; percent of melanotan II response, DMSO zero;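 active means activation above a per-plate cutoff, the mean activation of sample wells on that plate plus 3 SD, cut at about 8% in these data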
NTR1 ag conf – NTR1 (human) agonism, confirmed | NTR1-U2OS beta-arrestin-GFP translocation imaging | activation, % at 20 µM | shares compounds with NTR1 agonist | 480 compounds, 38% hits;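 active means mean activation at 20 µM of at least 40%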;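 further: 0% = DMSO without peptide and 100% = 100 nM NTR1 peptide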
* hit, by the source's call; · = not tested or not shown.

SMILES | TLR4 MyD88 comp | TLR9-MyD88 inh | NOD2 RIPK2 PPI | MC4R antag cAMP | NTR1 agonist | MC4R ag barr | NTR1 ag conf
CC(C)(C)OC(=O)NCCCCCNC(=O)c1[nH]cnc1C(=O)N[C@@H](Cc1ccccc1)C(=O)OCc1ccccc1 | -8.2 | -3.8 | 20.7 | -6.0 | 53.1* | 5.2 | 22.9
CC(=O)c1cccc(Nc2nc(-c3sc(N)nc3C)cs2)c1 | · | -1.9 | -7.7 | -4.2 | -0.2 | 0.5 | ·
Cn1cc([N+](=O)[O-])c(C(=O)NC2CCCCCC2)n1 | · | 4.1 | 0.6 | -2.6 | 0.8 | -2.9 | ·
Cc1cc(C)c2c(c1)/C(=C/C(=O)c1ccc(Br)s1)C(=O)N2 | 0.4 | 2.0 | -5.8 | 12.5 | 57.8* | -0.5 | 68.3*
CCOc1ccc(C(C(=O)NCC2CCCO2)N(C(=O)c2snc(C(N)=O)c2N)c2ccc(F)cc2)cc1 (stereo not drawn) | · | -11.7 | -3.1 | 15.3 | 44.5* | -2.1 | 4.2
NC1=NC[C@@H](Cc2ccc(O)cc2)N1CCc1cc(C(F)(F)F)cc(C(F)(F)F)c1 | · | -1.0 | -8.2 | 3.0 | -6.1 | 1.5 | ·
O=C(OCc1ccc(COC(=O)c2ccc(O)cc2)cc1)c1ccc(O)cc1 | · | -6.0 | 4.9 | 10.3 | 45.6* | 3.9 | -1.3
Cc1ccc(-c2nc3c(Cl)cc(C(F)(F)F)cn3c2Cc2ccsc2)cc1 | · | · | -13.3 | · | · | · | ·
NS(=O)(=O)c1ccc(N2N=C(c3ccc(Br)cc3)CC2c2ccc(F)cc2)cc1 (stereo not drawn) | -158.1 | -104.0 | -36.4 | 9.9 | 42.0* | 2.5 | 42.3*
CCC(OCC(O)CN1CCCCC1)c1ccccc1 (stereo not drawn) | · | -1.3 | 7.3 | 10.2 | -1.1 | -2.4 | ·
CCC(c1nnc(SCC(=O)Nc2cccnc2Cl)n1-c1ccccc1)N(C)C (stereo not drawn) | 3.2 | 0.6 | -10.4 | -3.7 | 0.2 | -2.2 | ·
O=[N+]([O-])c1ccc(C2CC(c3ccccc3)=Nc3ccccc3S2)cc1 (stereo not drawn) | · | -5.2 | 3.6 | -2.6 | 61.6* | -1.1 | 13.2
Cc1cc2c3c(c1)C(C)(c1ccccc1)CC(C)(C)N3C(=O)C21C(C#N)=C(N)OC2=C1C(=O)CC(C)(C)C2 (stereo not drawn) | 6.2 | -0.8 | 11.9 | 3.1 | 40.4* | -1.2 | 41.9*
O=C(O)CCn1c(CO)nc2ccccc21 | -11.7 | 1.6 | -6.9 | 12.8 | -0.1 | -2.0 | ·
Cn1c(N)c(C(=O)COC(=O)c2cc(C3CC3)nc3ccccc23)c(=O)n(Cc2ccccc2)c1=O | -4.6 | 0.1 | 5.5 | -2.1 | 40.1* | -1.3 | 0.5
Cc1ccc(C(=O)CSc2nnc(-c3ccc4[nH]c(C)c(C)c4c3)o2)cc1C | -10.0 | -4.8 | -12.7 | 5.2 | 1.6 | -0.5 | ·
CC(/C=N/N1CCN(Cc2ccccc2)CC1)=C\c1ccccc1 | -4.0 | -12.3 | -4.6 | 2.8 | 1.4 | 1.8 | ·
O=C(NCc1ccccc1)C1CCC(CNS(=O)(=O)c2cccs2)CC1 (stereo not drawn) | · | 3.6 | -14.4 | 5.9 | 42.0* | -1.0 | -3.5
Cc1nn(-c2ccccc2)c(C)c1NC(=O)COC(=O)c1ccccc1OC(F)F | · | 1.2 | -22.4 | -5.4 | 2.1 | 2.4 | ·
CCOc1ccc(C(=O)CCC(=O)NCC(=O)Nc2ccc(F)c(F)c2F)cc1 | · | -7.5 | 1.0 | 6.1 | · | 2.3 | ·
O=C(O)C1=CC[C@@H](c2ccc(Cl)cc2)N(S(=O)(=O)c2ccc(Cl)cc2)[C@H]1c1cccc(Cl)c1 | · | 4.4 | -14.5 | 10.0 | 56.4* | 1.9 | 9.2
Cc1cc(Br)c2c(c1)/C(=C/C(=O)c1cccs1)C(=O)N2 | 22.4 | 9.9 | -1.5 | -1.6 | 62.6* | 6.2 | 41.4*
O=C(CSc1ccc(Cl)cc1)Nc1cccc(-c2nc3ncccc3o2)c1 | -7.2 | -5.0 | 1.4 | 10.9 | 52.1* | -0.9 | 33.0
CN(C)/C=C/C(=O)c1ccc(Br)s1 | -0.4 | -4.2 | 4.2 | 16.8 | 1.5 | 1.3 | ·
COc1cc(C(=O)Oc2cccc(Nc3ncnc4ccccc34)c2)cc(OC)c1OC | -13.1 | -16.9 | -1.6 | 5.5 | 43.7* | 3.7 | 31.1
SMILES | TLR4 MyD88 comp | TLR9-MyD88 inh | NOD2 RIPK2 PPI | MC4R antag cAMP | NTR1 agonist | MC4R ag barr | NTR1 ag conf
C=CCOC1COC2C(OCC=C)COC12 (stereo not drawn) | · | -9.1 | 9.3 | 5.2 | · | -0.5 | ·
CN(Cc1ccccc1)C(=O)c1[nH]cnc1C(=O)N[C@@H](Cc1ccccc1)C(=O)OCc1ccccc1 | -20.6 | -7.5 | -1.3 | 0.7 | 41.8* | 3.9 | 2.2
COC(=O)COc1ccc(/C=N/NC(=O)CN(c2ccccc2OC)S(=O)(=O)c2ccccc2)cc1 | · | -5.7 | 1.3 | 7.7 | 74.6* | -2.2 | 75.6*
CCOc1ccc(Br)cc1S(=O)(=O)Nc1ccccc1N1CCOCC1 | -10.0 | -5.8 | 7.7 | 2.2 | 49.4* | 1.3 | 54.5*
Cc1cccc(NC(=O)c2nc[nH]c2C(=O)N[C@@H](C)c2ccccc2)c1 | · | -2.9 | -9.1 | 7.5 | 50.5* | 0.1 | 37.5
Cc1cccc(CNC(=O)c2sc(=O)n(Cc3c(C)cccc3C)c2C)c1 | · | · | 4.3 | -1.6 | · | 0.6 | ·
CC(=O)Nc1cc(-c2ccc(C(=O)N3CCOCC3)cc2)cn2c(-c3cccc(C(F)(F)F)c3)cnc12 | · | · | -8.3 | 20.1 | · | 5.0 | ·
O=C(Nc1ccc(-c2noc(-c3cccs3)n2)cc1)c1cccnc1 | 6.1 | 0.2 | -6.1 | 9.4 | 46.8* | 4.6 | 8.6
CC1CCc2c(nc3ncnn3c2NCCN(C)C)C1 (stereo not drawn) | 11.7 | -12.5 | 5.3 | 7.6 | -0.1 | 3.8 | ·
CSc1nc(N)nc(SCC(=O)C23CC4CC(CC(C4)C2)C3)c1C#N | -3.2 | -5.3 | 5.8 | -12.5 | 44.8* | 1.4 | 13.2
CCOC(=O)c1c(C)n(C)c2ccc(OCC(O)Cn3nc(C)c(Br)c3C)cc12 (stereo not drawn) | -7.2 | -7.0 | -2.4 | 4.1 | 40.9* | -1.6 | 11.1
CNC(=O)c1cccc(NC(=O)c2cc(-c3ccccc3)nc3c2cnn3C(C)C)c1 | · | 8.5 | 2.1 | 1.2 | 55.0* | -1.6 | 33.3
CCOC(=O)c1sc(NC(=O)c2ccc(S(=O)(=O)N3CCCCC3)cc2)nc1-c1ccccc1 | -10.3 | -2.4 | 1.3 | -2.1 | 4.5 | -0.6 | ·
COc1cc(/C=N/Nc2nc(-c3ccc(S(=O)(=O)N(C)C)cc3)cs2)ccc1O | · | 7.8 | 3.4 | 10.6 | 70.5* | 3.8 | 79.2*
O=C1Nc2cc(C(=O)NCCCN3CCOCC3)ccc2S/C1=C/c1cccc(Cl)c1 | · | 3.4 | -4.7 | 6.7 | 43.5* | 1.8 | 3.7
C[n+]1cn(CC(O)COCc2ccccc2)c2ccccc21 (stereo not drawn) | -4.2 | 2.5 | 0.8 | 9.6 | 0.2 | -0.1 | ·
CC(C)(O)c1ccccc1CC[C@@H](SCC1(CC(=O)O)CC1)c1cccc(/C=C/c2ccc3ccc(Cl)cc3n2)c1 | · | -1.7 | -6.7 | 22.7 | 6.5 | 0.9 | ·
